pEC50: −log10 of the molar value. Blank lines part the entries; values can stand above or below the molecule they belong to. The source made the active and inactive calls. No cut-off for these calls is given here. Where a SMILES comes first, the peptide text is derived from it. [ ]: non-standard residue; d: D form. The star is where a group is joined. Bn = c1ccc(C*)cc1; Acm = CC(=O)NC*; tBu = CC(C)(C)*
How the values were obtained:
[1] = target: T1, Neuropeptide S receptor (Mus musculus) (UniProt Q8BZP8); assay: Agonist activity at mouse NPSR expressed in HEK293 cells upto 10 uM by calcium mobilization assay; format: functional, cell-based
T1 sequence (whole entry): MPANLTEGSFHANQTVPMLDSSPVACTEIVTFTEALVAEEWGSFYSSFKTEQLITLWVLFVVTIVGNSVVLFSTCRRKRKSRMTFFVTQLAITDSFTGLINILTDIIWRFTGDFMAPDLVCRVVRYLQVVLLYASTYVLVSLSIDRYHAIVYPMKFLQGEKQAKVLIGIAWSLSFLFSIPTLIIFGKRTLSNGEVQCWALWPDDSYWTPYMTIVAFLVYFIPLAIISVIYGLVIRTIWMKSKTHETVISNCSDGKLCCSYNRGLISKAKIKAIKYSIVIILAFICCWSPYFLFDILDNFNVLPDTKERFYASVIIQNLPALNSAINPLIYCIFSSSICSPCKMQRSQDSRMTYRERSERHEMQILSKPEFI
Procedure, shortened: (§1)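 HEK293 cells stably expressing mouse NPSR were grown in DMEM with 10% FBS, 2 mM glutamine and hygromycin. They were plated on poly-D-lysine wells and, the next day, loaded for 30 min at 37 °C with 3 μM Fluo-4 AM, 2.5 mM probenecid and 0.01% pluronic acid. Fluorescence was read at about 22 °C in HBSS with 20 mM HEPES, probenecid and 500 μM Brilliant Black. The response was the peak fluorescence change as % of baseline, from at least 4 experiments run in duplicate.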

Neuropeptide S receptor = target: T2, Neuropeptide S receptor (Mus musculus, UniProt Q8BZP8); assay: Agonist activity at mouse NPSR expressed in HEK293 cells by calcium mobilization assay; format: functional, cell-based; procedure, shortened: as §1
T2 sequence (Q8BZP8 whole entry): T1 sequence (whole entry)

Mus musculus [2] = assay: Effect on locomotor activity in […] Swiss mouse assessed as immobility time at 1 nmol, icv befor 5 mins observed for 60 mins; format: functional, organism-based
Procedure, shortened: (§2)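 Male Swiss mice (2 months, 25–30 g) received peptide i.c.v. at 0.01–1 nmole in 2 μl into the left ventricle under light ether anaesthesia, 5 min before testing. Each mouse was used once, in the light phase, with no food during testing. Activity was tracked for 60 min in 40 × 40 cm cages. Video recorded distance and immobility time, and an infrared beam array counted rearings. There were 4 experiments with 4 mice/group.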

Mus musculus [3] = assay: Effect on locomotor activity in […] Swiss mouse assessed as number of rearings dosed at 1 nmol, icv befor 5 mins observed for 60 mins; format: functional, organism-based; procedure, shortened: as §2
Mus musculus [4] = assay: Effect on locomotor activity in […] Swiss mouse assessed as increase in cumulative distance traveled dosed at 1 nmol, icv before 5 mins observed for 60 mins; format: functional, organism-based; procedure, shortened: as §2
Mus musculus [5] = assay: Effect on locomotor activity in […] Swiss mouse assessed as increase in cumulative distance traveled dosed at 0.1 nmol, icv before 5 mins observed for 60 mins; format: functional, organism-based; procedure, shortened: as §2
Mus musculus [6] = assay: Effect on locomotor activity in […] Swiss mouse assessed as increase in number of rearings dosed at 0.1 nmol, icv before 5 mins observed for 60 mins; format: functional, organism-based; procedure, shortened: as §2
Mus musculus [7] = assay: Effect on locomotor activity in […] Swiss mouse assessed as decrease in immobility time at 0.1 nmol, icv before 5 mins observed for 60 mins
[8] = target: T1, Neuropeptide S receptor (Mus musculus); assay: Agonist activity at mouse NPSR expressed in HEK293 cells by calcium mobilization assay relative to basal level; format: functional, cell-based; procedure, shortened: as §1

Molecule: CSCC[C@H](NC(=O)CNC(=O)[C@@H](NC(=O)CNC(=O)[C@@H](NC(=O)[C@@H](Cc1ccccc1)NC(=O)[C@H](CC(N)=O)NC(=O)[C@H](CCCNC(=N)N)NC(=O)[C@H](Cc1ccccc1)NC(=O)[C@@H](N)CO)C(C)C)[C@@H](C)O)C(=O)N[C@@H](CCCCN)C(=O)N[C@@H](CCCCN)C(=O)N[C@H](C(=O)N[C@@H](CO)C(=O)N[C@@H](Cc1ccccc1)C(=O)N[C@@H](CCC(N)=O)C(=O)N[C@@H](CCCNC(=N)N)C(=O)N[C@@H](C)C(=O)N[C@@H](CCCCN)C(=O)N[C@@H](CO)C(=O)O)[C@@H](C)O (H-SFRN[dF]VGTGMKKTSFQRAKS-OH)
Activity [1]: inactive

Molecule: CSCC[C@H](NC(=O)CNC(=O)[C@@H](NC(=O)CNC(=O)[C@@H](NC(=O)[C@@H](CCSC)NC(=O)[C@H](CC(N)=O)NC(=O)[C@H](CCCNC(=N)N)NC(=O)[C@H](Cc1ccccc1)NC(=O)[C@@H](N)CO)C(C)C)[C@@H](C)O)C(=O)N[C@@H](CCCCN)C(=O)N[C@@H](CCCCN)C(=O)N[C@H](C(=O)N[C@@H](CO)C(=O)N[C@@H](Cc1ccccc1)C(=O)N[C@@H](CCC(N)=O)C(=O)N[C@@H](CCCNC(=N)N)C(=O)N[C@@H](C)C(=O)N[C@@H](CCCCN)C(=O)N[C@@H](CO)C(=O)O)[C@@H](C)O (H-SFRN[dM]VGTGMKKTSFQRAKS-OH)
Activity [1]: inactive

Molecule: CSCC[C@H](NC(=O)CNC(=O)[C@@H](NC(=O)CNC(=O)[C@@H](NC(=O)[C@H](NC(=O)[C@H](CC(N)=O)NC(=O)[C@H](CCCNC(=N)N)NC(=O)[C@H](Cc1ccccc1)NC(=O)[C@@H](N)CO)C(C)C)C(C)C)[C@@H](C)O)C(=O)N[C@@H](CCCCN)C(=O)N[C@@H](CCCCN)C(=O)N[C@H](C(=O)N[C@@H](CO)C(=O)N[C@@H](Cc1ccccc1)C(=O)N[C@@H](CCC(N)=O)C(=O)N[C@@H](CCCNC(=N)N)C(=O)N[C@@H](C)C(=O)N[C@@H](CCCCN)C(=O)N[C@@H](CO)C(=O)O)[C@@H](C)O (H-SFRN[dV]VGTGMKKTSFQRAKS-OH)
Activity (Mus musculus [2]): Active
Activity (Mus musculus [3]): Active
Activity [1]: inactive
Activity (Mus musculus [4]): Active

Molecule: CSCC[C@H](NC(=O)CNC(=O)[C@@H](NC(=O)CNC(=O)[C@@H](NC(=O)[C@@H](Cc1c[nH]c2ccccc12)NC(=O)[C@H](CC(N)=O)NC(=O)[C@H](CCCNC(=N)N)NC(=O)[C@H](Cc1ccccc1)NC(=O)[C@@H](N)CO)C(C)C)[C@@H](C)O)C(=O)N[C@@H](CCCCN)C(=O)N[C@@H](CCCCN)C(=O)N[C@H](C(=O)N[C@@H](CO)C(=O)N[C@@H](Cc1ccccc1)C(=O)N[C@@H](CCC(N)=O)C(=O)N[C@@H](CCCNC(=N)N)C(=O)N[C@@H](C)C(=O)N[C@@H](CCCCN)C(=O)N[C@@H](CO)C(=O)O)[C@@H](C)O (H-SFRN[dW]VGTGMKKTSFQRAKS-OH)
Activity [1]: inactive

Molecule: H-SFRNWVGTGMKKTSFQRAKS-OH
Emax [8]: 30%

More lines, main results first:

Activity [1]: inactive
Molecule: CSCC[C@H](NC(=O)CNC(=O)[C@@H](NC(=O)CNC(=O)[C@@H](NC(=O)[C@@H](CSCNC(C)=O)NC(=O)[C@H](CC(N)=O)NC(=O)[C@H](CCCNC(=N)N)NC(=O)[C@H](Cc1ccccc1)NC(=O)[C@@H](N)CO)C(C)C)[C@@H](C)O)C(=O)N[C@@H](CCCCN)C(=O)N[C@@H](CCCCN)C(=O)N[C@H](C(=O)N[C@@H](CO)C(=O)N[C@@H](Cc1ccccc1)C(=O)N[C@@H](CCC(N)=O)C(=O)N[C@@H](CCCNC(=N)N)C(=O)N[C@@H](C)C(=O)N[C@@H](CCCCN)C(=O)N[C@@H](CO)C(=O)O)[C@@H](C)O (H-SFRN[dC](Acm)VGTGMKKTSFQRAKS-OH)

Activity [1]: inactive
Molecule: CSCC[C@H](NC(=O)CNC(=O)[C@@H](NC(=O)CNC(=O)[C@@H](NC(=O)[C@@H](CSCc1ccccc1)NC(=O)[C@H](CC(N)=O)NC(=O)[C@H](CCCNC(=N)N)NC(=O)[C@H](Cc1ccccc1)NC(=O)[C@@H](N)CO)C(C)C)[C@@H](C)O)C(=O)N[C@@H](CCCCN)C(=O)N[C@@H](CCCCN)C(=O)N[C@H](C(=O)N[C@@H](CO)C(=O)N[C@@H](Cc1ccccc1)C(=O)N[C@@H](CCC(N)=O)C(=O)N[C@@H](CCCNC(=N)N)C(=O)N[C@@H](C)C(=O)N[C@@H](CCCCN)C(=O)N[C@@H](CO)C(=O)O)[C@@H](C)O (H-SFRN[dC](Bn)VGTGMKKTSFQRAKS-OH)

Activity [1]: inactive
Molecule: CSCC[C@H](NC(=O)CNC(=O)[C@@H](NC(=O)CNC(=O)[C@@H](NC(=O)[C@@H](CSC(C)(C)C)NC(=O)[C@H](CC(N)=O)NC(=O)[C@H](CCCNC(=N)N)NC(=O)[C@H](Cc1ccccc1)NC(=O)[C@@H](N)CO)C(C)C)[C@@H](C)O)C(=O)N[C@@H](CCCCN)C(=O)N[C@@H](CCCCN)C(=O)N[C@H](C(=O)N[C@@H](CO)C(=O)N[C@@H](Cc1ccccc1)C(=O)N[C@@H](CCC(N)=O)C(=O)N[C@@H](CCCNC(=N)N)C(=O)N[C@@H](C)C(=O)N[C@@H](CCCCN)C(=O)N[C@@H](CO)C(=O)O)[C@@H](C)O (H-SFRN[dC](tBu)VGTGMKKTSFQRAKS-OH)

pEC50 (Neuropeptide S receptor): 7.05
Molecule: CSCC[C@H](NC(=O)CNC(=O)[C@@H](NC(=O)CNC(=O)[C@@H](NC(=O)[C@@H](CC(C)C)NC(=O)[C@H](CC(N)=O)NC(=O)[C@H](CCCNC(=N)N)NC(=O)[C@H](Cc1ccccc1)NC(=O)[C@@H](N)CO)C(C)C)[C@@H](C)O)C(=O)N[C@@H](CCCCN)C(=O)N[C@@H](CCCCN)C(=O)N[C@H](C(=O)N[C@@H](CO)C(=O)N[C@@H](Cc1ccccc1)C(=O)N[C@@H](CCC(N)=O)C(=O)N[C@@H](CCCNC(=N)N)C(=O)N[C@@H](C)C(=O)N[C@@H](CCCCN)C(=O)N[C@@H](CO)C(=O)O)[C@@H](C)O (H-SFRN[dL]VGTGMKKTSFQRAKS-OH)

pEC50 (Neuropeptide S receptor): 8.65
Molecule: H-SFRNGVGTGMKKTSFQRAKS-OH [NEUROPEPTIDE S]
Activity (Mus musculus [5]): Active
Activity (Mus musculus [6]): Active
Activity (Mus musculus [7]): Active

Reference: ChEMBL document CHEMBL1139376, “Synthesis and biological activity of human neuropeptide S analogues modified in position 5: identification of potent and pure neuropeptide S receptor antagonists” (J Med Chem, 2009)
